Laboratory results as given in ChEMBL document CHEMBL3870363, “Systematic Study of Effects of Structural Modifications on the Aqueous Solubility of Drug-like Molecules” (ACS Med Chem Lett, 2017).
In brackets after ≈: the same amount, converted by molar mass.

What was measured:
[1] = Aqueous solubility of the compound in Britton-Robinson buffer at pH 6.5 measured after 2 days by saturation shake flask based UV-vis spectroscopy; format: physicochemical
How it was run: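 Shake-flask method: saturated solutions formed by stirring 2 days in Britton–Robinson buffer (pH 6.5), then filtered through a 0.2 μm pore syringe filter and quantified by UV–vis. Piroxicam served as a repeated control.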

[2] = target: T1, Macrophage migration inhibitory factor (Homo sapiens, UniProt P14174); experiment: Inhibition of recombinant human MIF tautomerase activity expressed in Escherichia coli assessed as borate-enol complex formation using 4-hydroxyphenyl pyruvic acid as substrate preincubated for 20 mins followed by substrate addition measured for 175 sec by spectrophotometric analysis
T1 sequence (P14174 whole entry): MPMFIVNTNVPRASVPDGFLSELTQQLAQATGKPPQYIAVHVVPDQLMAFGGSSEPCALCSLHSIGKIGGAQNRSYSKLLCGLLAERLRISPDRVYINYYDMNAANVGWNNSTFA

[3] = Equilibrium solubility of the compound in Britton-Robinson buffer stirred for 6 hrs followed by sedimentation for 18 hrs by saturation shake flask based UV-vis spectroscopy; format: physicochemical

| Structure (SMILES) | solubility thermodynamic at 48 h [1] [µg/mL] | Ki [2] [nM] | solubility thermodynamic at 6 h [3] [µg/mL] |
| --- | --- | --- | --- |
| O=C(O)COc1ccc2nc(-c3cn(-c4ccc(O)c(F)c4)nn3)ccc2c1 | 37 (≈ 97.3 µM) |  |  |
| O=C(O)COCCOc1ccc2nc(-c3cn(-c4ccc(O)c(F)c4)nn3)ccc2c1 | 867 (≈ 2040 µM) | 37 |  |
| NCCOCCOc1ccc2nc(-c3cn(-c4ccc(O)cc4)nn3)ccc2c1.O=C(O)C(F)(F)F | 13.9 |  |  |
| O=C(O)COc1ccc2nc(-c3cn(-c4ccccc4)nn3)ccc2c1 | 1050 (≈ 3020 µM) | 1370 |  |
| COCCOc1cccc(Oc2cccc3nc(-c4cn(-c5ccc(O)c(F)c5)nn4)ccc23)c1 | 6.1 (≈ 12.9 µM) | 24 |  |
| O=C(O)CCCOc1ccc2nc(-c3cn(-c4ccc(O)c(F)c4)nn3)ccc2c1 | 19.2 (≈ 47 µM) |  |  |
| Oc1ccc(-n2cc(-c3ccc4ccccc4n3)nn2)cc1 | 2.2 (≈ 7.63 µM) |  |  |
| O=C(O)c1cccc(Oc2cccc3nc(-c4cn(-c5ccc(O)c(F)c5)nn4)ccc23)c1 | 47.2 (≈ 107 µM) |  |  |
| OCCOc1ccc2nc(-c3cn(-c4ccc(O)cc4)nn3)ccc2c1 | 2.6 (≈ 7.46 µM) |  |  |
| COCCOc1ccc2nc(-c3cn(-c4ccc(O)cc4)nn3)ccc2c1 | 3.6 to 4 (≈ 9.93 to 11 µM) |  |  |
| CN1C(C(=O)Nc2ccccn2)=C(O)c2ccccc2S1(=O)=O [PIROXICAM] | 6.5 (≈ 19.6 µM) |  | 6.36 (≈ 19.2 µM) |
| Oc1ccc(-n2cc(-c3ccc4cc(OCCOCCN5CCOCC5)ccc4n3)nn2)cc1F | 27.2 (≈ 56.7 µM) |  |  |
| NCCOc1ccc2nc(-c3cn(-c4ccc(O)cc4)nn3)ccc2c1.O=C(O)C(F)(F)F | 3.7 |  |  |
| Oc1ccc(-n2cc(-c3ccc4cc(OCC5CCCCO5)ccc4n3)nn2)cc1 (stereo not drawn) | 3.4 (≈ 8.45 µM) | 270 |  |
| COCCOCCOc1ccc2nc(-c3cn(-c4ccc(O)cc4)nn3)ccc2c1 | 2.4 (≈ 5.9 µM) | 147 |  |
| NCCOCCOc1ccc2nc(-c3cn(-c4ccc(O)c(F)c4)nn3)ccc2c1.O=C(O)C(F)(F)F | 9.1 |  |  |
| O=C(O)COc1ccc2nc(-c3cn(-c4ccc(O)cc4)nn3)ccc2c1 | 365 (≈ 1010 µM) |  |  |
